Experimental data published in ChEMBL document CHEMBL1145775, “Development of potential antitumor agents. Synthesis and biological evaluation of a new set of sulfonamide derivatives as histone deacetylase inhibitors” (J Med Chem, 2003).

system: MCF7; test: Inhibitory concentration against breast MCF-7 cell line; format: functional, cell-based; conditions: Homo sapiens
How it was run: (§1)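 MTT assay: cells exposed to a range of compound concentrations for 72 h at 37 °C, 5% CO2. MTT added at 0.5 mg/mL final for 4 h, then solubilized with DMF/SDS buffer (pH 4.7) overnight; absorbance at 570 with 630 reference. OD converted to cell numbers via a standard growth curve.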

SMILES	IC50 [µM]
Cc1ccc(S(=O)(=O)Nc2ccc(/C=C/C(=O)Nc3ccccc3N)cc2)cc1	6
Nc1ccccc1NC(=O)/C=C/c1ccc(NS(=O)(=O)c2ccc(-c3ccccc3)cc2)cc1	29
Cc1ccc(NS(=O)(=O)c2ccc(/C=C/C(=O)Nc3ccccc3N)cc2)cc1	11.5
COc1ccc(S(=O)(=O)Nc2ccc(/C=C/C(=O)Nc3ccccc3N)cc2)cc1	8
COc1ccc(S(=O)(=O)Nc2ccc(/C=C/C(=O)NO)cc2)cc1OC	1.5
Nc1ccccc1NC(=O)c1ccc(CNC(=O)OCc2cccnc2)cc1 [ENTINOSTAT]	5
CC(/C=C/C(=O)NO)=C\[C@@H](C)C(=O)c1ccc(N(C)C)cc1 [TRICHOSTATIN]	10

system: HCT-116; test: Inhibitory concentration against colon HCT116 cell line; format: functional, cell-based; conditions: Homo sapiens; how it was run: as §1

SMILES	IC50 [µM]
Cc1ccc(S(=O)(=O)Nc2ccc(/C=C/C(=O)Nc3ccccc3N)cc2)cc1	4
Nc1ccccc1NC(=O)/C=C/c1ccc(NS(=O)(=O)c2ccc(-c3ccccc3)cc2)cc1	15
Cc1ccc(NS(=O)(=O)c2ccc(/C=C/C(=O)Nc3ccccc3N)cc2)cc1	3.5
COc1ccc(S(=O)(=O)Nc2ccc(/C=C/C(=O)Nc3ccccc3N)cc2)cc1	2.5
COc1ccc(S(=O)(=O)Nc2ccc(/C=C/C(=O)NO)cc2)cc1OC	0.2
Nc1ccccc1NC(=O)c1ccc(CNC(=O)OCc2cccnc2)cc1 [ENTINOSTAT]	0.6
CC(/C=C/C(=O)NO)=C\[C@@H](C)C(=O)c1ccc(N(C)C)cc1 [TRICHOSTATIN]	0.9

system: Fibroblast MRHF cell line; test: Inhibitory concentration against normal fibroblast MRHF cell line; format: functional, cell-based; conditions: Homo sapiens; how it was run: as §1

SMILES	IC50 [µM]
Cc1ccc(S(=O)(=O)Nc2ccc(/C=C/C(=O)Nc3ccccc3N)cc2)cc1	> 37
Nc1ccccc1NC(=O)/C=C/c1ccc(NS(=O)(=O)c2ccc(-c3ccccc3)cc2)cc1	> 25
Cc1ccc(NS(=O)(=O)c2ccc(/C=C/C(=O)Nc3ccccc3N)cc2)cc1	34
COc1ccc(S(=O)(=O)Nc2ccc(/C=C/C(=O)NO)cc2)cc1OC	5
Nc1ccccc1NC(=O)c1ccc(CNC(=O)OCc2cccnc2)cc1 [ENTINOSTAT]	> 37
CC(/C=C/C(=O)NO)=C\[C@@H](C)C(=O)c1ccc(N(C)C)cc1 [TRICHOSTATIN]	36

system: HCT-116; test: In vivo percent inhibitory activity of intraperitoneally administered compound (40 mg/kg/day) against mice […] with HCT116 tumor; format: functional, Homo sapiens; conditions: not given
How it was run: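 CD1 nude mice (18–22 g) implanted with 30 mg fragments of serially passaged A549 or HCT116 tumor; randomized at ~100 mm3 mean tumor volume, six per group. Daily intraperitoneal dosing (7 days/week) for 21 days, compound dissolved in DMSO; vehicle-only controls. Body weight and tumor volume monitored three times weekly; percent tumor growth inhibition versus vehicle.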

SMILES	Inhibition [%]
Cc1ccc(S(=O)(=O)Nc2ccc(/C=C/C(=O)Nc3ccccc3N)cc2)cc1	55
Cc1ccc(NS(=O)(=O)c2ccc(/C=C/C(=O)Nc3ccccc3N)cc2)cc1	37

system: T-24; test: Inhibitory concentration against bladder T24 cell line; format: functional, cell-based; conditions: Homo sapiens; how it was run: as §1

SMILES	IC50 [µM]
Cc1ccc(S(=O)(=O)Nc2ccc(/C=C/C(=O)Nc3ccccc3N)cc2)cc1	8
Nc1ccccc1NC(=O)/C=C/c1ccc(NS(=O)(=O)c2ccc(-c3ccccc3)cc2)cc1	> 36
Cc1ccc(NS(=O)(=O)c2ccc(/C=C/C(=O)Nc3ccccc3N)cc2)cc1	6.5
COc1ccc(S(=O)(=O)Nc2ccc(/C=C/C(=O)Nc3ccccc3N)cc2)cc1	8
COc1ccc(S(=O)(=O)Nc2ccc(/C=C/C(=O)NO)cc2)cc1OC	2
Nc1ccccc1NC(=O)c1ccc(CNC(=O)OCc2cccnc2)cc1 [ENTINOSTAT]	2.5
CC(/C=C/C(=O)NO)=C\[C@@H](C)C(=O)c1ccc(N(C)C)cc1 [TRICHOSTATIN]	4

system: not listed separately; test: The relative effective concentration to induce same level of histone H4 acetylation of human T24 cells by MS-275 at 1 uM; format: functional, T-24; conditions: not given

SMILES	EC [µM]
O=C(/C=C/c1ccc(NS(=O)(=O)c2ccc(-c3ccccc3)cc2)cc1)NO	1
COc1ccc(NC(=O)Nc2ccc(/C=C/C(=O)NO)cc2)cc1OC	>25
Nc1ccccc1NC(=O)/C=C/c1ccc(NS(=O)(=O)c2ccc(-c3ccccc3)cc2)cc1	15
Cc1ccc(NS(=O)(=O)c2ccc(/C=C/C(=O)NO)cc2)cc1	1
CN(C)c1cccc2c(S(=O)(=O)Nc3ccc(/C=C/C(=O)NO)cc3)cccc12	5
Nc1ccccc1NC(=O)/C=C/c1ccc(NS(=O)(=O)c2cccc3oc4ccccc4c23)cc1	10
O=C(/C=C/c1ccc(NS(=O)(=O)c2cccc3oc4ccccc4c23)cc1)NO	1
O=C(/C=C/c1ccc(NS(=O)(=O)c2cccc3ccccc23)cc1)NO	5
Nc1ccccc1NC(=O)/C=C/c1ccc(NS(=O)(=O)c2cccc3ccccc23)cc1	10
Cc1ccc(S(=O)(=O)Nc2ccc(/C=C/C(=O)NO)cc2)cc1	10
COc1ccc(S(=O)(=O)Nc2ccc(/C=C/C(=O)Nc3ccccc3N)cc2)cc1	1
O=C(/C=C/c1ccc(NS(=O)(=O)c2cccc3cccnc23)cc1)NO	25
Nc1ccccc1NC(=O)/C=C/c1ccc(S(=O)(=O)Nc2ccc(-c3ccccc3)cc2)cc1	5
O=C(/C=C/c1ccc(S(=O)(=O)Nc2ccc(-c3ccccc3)cc2)cc1)NO	1
COc1ccc(S(=O)(=O)Nc2ccc(/C=C/C(=O)NO)cc2)cc1	5
COc1ccc(S(=O)(=O)Nc2ccc(/C=C/C(=O)NO)cc2)cc1OC	1

system: NCI-H446; test: Inhibitory concentration against lung H446 cell line; format: functional, cell-based; conditions: Homo sapiens; how it was run: as §1

SMILES	IC50 [µM]
Cc1ccc(S(=O)(=O)Nc2ccc(/C=C/C(=O)Nc3ccccc3N)cc2)cc1	1
Nc1ccccc1NC(=O)/C=C/c1ccc(NS(=O)(=O)c2ccc(-c3ccccc3)cc2)cc1	8
Cc1ccc(NS(=O)(=O)c2ccc(/C=C/C(=O)Nc3ccccc3N)cc2)cc1	2
COc1ccc(S(=O)(=O)Nc2ccc(/C=C/C(=O)Nc3ccccc3N)cc2)cc1	2
COc1ccc(S(=O)(=O)Nc2ccc(/C=C/C(=O)NO)cc2)cc1OC	0.4
Nc1ccccc1NC(=O)c1ccc(CNC(=O)OCc2cccnc2)cc1 [ENTINOSTAT]	1
CC(/C=C/C(=O)NO)=C\[C@@H](C)C(=O)c1ccc(N(C)C)cc1 [TRICHOSTATIN]	1.5

system: MDA-MB-231; test: Inhibitory concentration against breast MDA-MB-231 cell line; format: functional, cell-based; conditions: Homo sapiens; how it was run: as §1

SMILES	IC50 [µM]
Cc1ccc(S(=O)(=O)Nc2ccc(/C=C/C(=O)Nc3ccccc3N)cc2)cc1	2
Nc1ccccc1NC(=O)/C=C/c1ccc(NS(=O)(=O)c2ccc(-c3ccccc3)cc2)cc1	18
Cc1ccc(NS(=O)(=O)c2ccc(/C=C/C(=O)Nc3ccccc3N)cc2)cc1	9
COc1ccc(S(=O)(=O)Nc2ccc(/C=C/C(=O)Nc3ccccc3N)cc2)cc1	6
COc1ccc(S(=O)(=O)Nc2ccc(/C=C/C(=O)NO)cc2)cc1OC	0.7
Nc1ccccc1NC(=O)c1ccc(CNC(=O)OCc2cccnc2)cc1 [ENTINOSTAT]	3
CC(/C=C/C(=O)NO)=C\[C@@H](C)C(=O)c1ccc(N(C)C)cc1 [TRICHOSTATIN]	3.5

system: A549; test: Inhibitory concentration against lung A549 cell line; format: functional, cell-based; conditions: Homo sapiens; how it was run: as §1

SMILES	IC50 [µM]
Cc1ccc(S(=O)(=O)Nc2ccc(/C=C/C(=O)Nc3ccccc3N)cc2)cc1	8
Nc1ccccc1NC(=O)/C=C/c1ccc(NS(=O)(=O)c2ccc(-c3ccccc3)cc2)cc1	18
Cc1ccc(NS(=O)(=O)c2ccc(/C=C/C(=O)Nc3ccccc3N)cc2)cc1	9.5
COc1ccc(S(=O)(=O)Nc2ccc(/C=C/C(=O)Nc3ccccc3N)cc2)cc1	10
COc1ccc(S(=O)(=O)Nc2ccc(/C=C/C(=O)NO)cc2)cc1OC	2
Nc1ccccc1NC(=O)c1ccc(CNC(=O)OCc2cccnc2)cc1 [ENTINOSTAT]	8
CC(/C=C/C(=O)NO)=C\[C@@H](C)C(=O)c1ccc(N(C)C)cc1 [TRICHOSTATIN]	4.5

system: SW48; test: Inhibitory concentration against colon SW48 cell line; format: functional, cell-based; conditions: Homo sapiens; how it was run: as §1

SMILES	IC50 [µM]
Cc1ccc(S(=O)(=O)Nc2ccc(/C=C/C(=O)Nc3ccccc3N)cc2)cc1	10
Nc1ccccc1NC(=O)/C=C/c1ccc(NS(=O)(=O)c2ccc(-c3ccccc3)cc2)cc1	30
Cc1ccc(NS(=O)(=O)c2ccc(/C=C/C(=O)Nc3ccccc3N)cc2)cc1	6.5
COc1ccc(S(=O)(=O)Nc2ccc(/C=C/C(=O)Nc3ccccc3N)cc2)cc1	4
COc1ccc(S(=O)(=O)Nc2ccc(/C=C/C(=O)NO)cc2)cc1OC	0.8
Nc1ccccc1NC(=O)c1ccc(CNC(=O)OCc2cccnc2)cc1 [ENTINOSTAT]	5
CC(/C=C/C(=O)NO)=C\[C@@H](C)C(=O)c1ccc(N(C)C)cc1 [TRICHOSTATIN]	5

system: DU-145; test: Inhibitory concentration against prostate DU145 cell line; format: functional, cell-based; conditions: Homo sapiens; how it was run: as §1

SMILES	IC50 [µM]
Cc1ccc(S(=O)(=O)Nc2ccc(/C=C/C(=O)Nc3ccccc3N)cc2)cc1	2
Nc1ccccc1NC(=O)/C=C/c1ccc(NS(=O)(=O)c2ccc(-c3ccccc3)cc2)cc1	15
Cc1ccc(NS(=O)(=O)c2ccc(/C=C/C(=O)Nc3ccccc3N)cc2)cc1	7
COc1ccc(S(=O)(=O)Nc2ccc(/C=C/C(=O)Nc3ccccc3N)cc2)cc1	5
COc1ccc(S(=O)(=O)Nc2ccc(/C=C/C(=O)NO)cc2)cc1OC	0.75
Nc1ccccc1NC(=O)c1ccc(CNC(=O)OCc2cccnc2)cc1 [ENTINOSTAT]	1
CC(/C=C/C(=O)NO)=C\[C@@H](C)C(=O)c1ccc(N(C)C)cc1 [TRICHOSTATIN]	3.5

system: HMEC; test: Inhibitory concentration against normal epithelial HMEC cell line; format: functional, cell-based; conditions: Homo sapiens; how it was run: as §1

SMILES	IC50 [µM]
Cc1ccc(S(=O)(=O)Nc2ccc(/C=C/C(=O)Nc3ccccc3N)cc2)cc1	> 37
Nc1ccccc1NC(=O)/C=C/c1ccc(NS(=O)(=O)c2ccc(-c3ccccc3)cc2)cc1	> 36
Cc1ccc(NS(=O)(=O)c2ccc(/C=C/C(=O)Nc3ccccc3N)cc2)cc1	> 41
COc1ccc(S(=O)(=O)Nc2ccc(/C=C/C(=O)Nc3ccccc3N)cc2)cc1	38
COc1ccc(S(=O)(=O)Nc2ccc(/C=C/C(=O)NO)cc2)cc1OC	20
Nc1ccccc1NC(=O)c1ccc(CNC(=O)OCc2cccnc2)cc1 [ENTINOSTAT]	> 37
CC(/C=C/C(=O)NO)=C\[C@@H](C)C(=O)c1ccc(N(C)C)cc1 [TRICHOSTATIN]	32

biological target: Histone deacetylase 1 (Homo sapiens, UniProt Q13547); test: Inhibitory activity on partially purified recombinant human Histone deacetylase 1 (HDAC-1); conditions: not given
Sequence (Q13547 whole entry): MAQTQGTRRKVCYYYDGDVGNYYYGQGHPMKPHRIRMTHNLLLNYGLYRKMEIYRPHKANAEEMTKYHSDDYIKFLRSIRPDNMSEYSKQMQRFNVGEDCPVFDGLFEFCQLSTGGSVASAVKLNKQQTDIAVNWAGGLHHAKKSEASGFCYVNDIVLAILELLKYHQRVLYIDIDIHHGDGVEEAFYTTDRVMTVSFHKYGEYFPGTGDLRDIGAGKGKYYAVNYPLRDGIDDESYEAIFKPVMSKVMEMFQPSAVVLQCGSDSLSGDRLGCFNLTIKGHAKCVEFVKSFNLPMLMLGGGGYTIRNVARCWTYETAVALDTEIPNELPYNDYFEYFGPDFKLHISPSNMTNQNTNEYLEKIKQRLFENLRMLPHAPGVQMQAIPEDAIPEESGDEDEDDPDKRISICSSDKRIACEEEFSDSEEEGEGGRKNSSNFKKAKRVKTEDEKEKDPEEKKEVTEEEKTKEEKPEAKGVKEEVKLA

SMILES	IC50 [µM]
COc1ccc(NS(=O)(=O)c2ccc(/C=C/C(=O)NO)cc2)cc1OC	0.05
COc1ccc(NC(=O)Nc2ccc(/C=C/C(=O)NO)cc2)cc1OC	1
COc1ccc(NS(=O)(=O)c2ccc(/C=C/C(=O)Nc3ccccc3N)cc2)cc1OC	3
Cc1ccc(NS(=O)(=O)c2ccc(/C=C/C(=O)NO)cc2)cc1	0.2
CN(C)c1cccc2c(S(=O)(=O)Nc3ccc(/C=C/C(=O)NO)cc3)cccc12	0.2
O=C(O)/C=C/c1ccc(NS(=O)(=O)c2ccc(-c3ccccc3)cc2)cc1	> 25
Nc1ccccc1NC(=O)/C=C/C#Cc1ccc(NS(=O)(=O)c2ccccc2)cc1	5
Nc1ccccc1NC(=O)/C=C/c1ccc(NS(=O)(=O)c2cccc3oc4ccccc4c23)cc1	0.4
O=C(/C=C/c1ccc(NS(=O)(=O)c2cccc3oc4ccccc4c23)cc1)NO	0.04
Nc1ccccc1NC(=O)/C=C/c1ccc(NS(=O)(=O)c2cccc3ccccc23)cc1	3
Cc1ccc(NS(=O)(=O)c2ccc(/C=C/C(=O)Nc3ccccc3N)cc2)cc1	2
COc1ccc(S(=O)(=O)Nc2ccc(/C=C/C(=O)Nc3ccccc3N)cc2)cc1	1
Nc1ccccc1NC(=O)/C=C/c1ccc(S(=O)(=O)Nc2ccc(-c3ccccc3)cc2)cc1	1
O=C(/C=C/C#Cc1cccc(NS(=O)(=O)c2ccccc2)c1)NO [OXAMFLATIN]	0.1
